Measurements: PubChem BioAssay
This is one part of the list. A number with no mark means an inactive call. Active and inactive are the calls of the source.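 Rule for the calls, unless noted: active = mean activation over triplicate wells above the hit cutoff derived from the earlier primary screen (cut at about 11% in these data); inactive = the rest.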

What was measured:
[1] = biological target: Oxysterols receptor LXR-beta (Homo sapiens) (UniProt P55055); assay: LXR agonists, Gal4 luciferase reporter, confirmation, counter-screen for hcDAF-12 agonist project, cell-based, luminescence, HEK293, H. contortus campaign (AID 743027;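 active = mean percent activation of the reporter above a cutoff set as the average over tested compounds plus their standard deviation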); details: HEK293 Gal4-LXR tk-luc reporter, 24 h, at 6.8 µM, stronger effect = higher value, normalized: DMSO 0%, positive control 100%
Method in brief: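 material = Gal4-LXR and tk-luc reporter transfected HEK293 cells | benchmarks = DMSO low control, positive-control high control | compound dosing = one nominal 6.8 µM dose, 0.68% DMSO | repeats = three replicates per compound | times = 24 h compound exposure at 37 °C, 5% CO2 | detection = One-Glo luciferase luminescence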

[2] = test system: Nuclear hormone receptor DAF-12 (Haemonchus contortus); assay: H. contortus DAF-12 receptor agonists, confirmation, cell-based, luminescence, HEK293, lit1-tk-luc, triplicate (AID 743032;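 active = mean activation across triplicate tests above the threshold derived from the earlier primary screen, cut at about 5.5% in these data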;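 note: 0% = DMSO only wells and 100% = 3 µM Δ7-dafachronic acid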); details: HEK293 hcDAF-12 lit1-tk-luc reporter, at 6.8 µM, stronger effect = higher value, % of Δ7-dafachronic acid response
[3] = test system: DAF-12 nuclear receptor (Heterodera glycines), GAL4-LBD fusion; assay: H. glycines DAF-12 receptor agonists, confirmation, cell-based, luminescence, HEK293, GAL4-LBD fusion (AID 743050); details: HEK293 GAL4-hgDAF12 luciferase reporter, agonist mode; at 6.8 µM; stronger effect = higher value; percent of butyrate response;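 note: 0% = DMSO low control and 100% = 2 mM sodium butyrate high control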
[4] = biological target: Oxysterols receptor LXR-beta (Homo sapiens) (UniProt P55055); assay: LXR agonists, Gal4 luciferase reporter, confirmation, counter-screen for hgDAF-12 agonist project, cell-based, luminescence, HEK293, H. glycines campaign (AID 743051;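 active = mean activation of the triplicate above a set limit carried over from the primary screen, none filed active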); details: 24 h, at 6.8 µM, stronger effect = higher value
Method in brief: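 System: Gal4-LXR luciferase reporter HEK293 cells / Compound: single nominal test compound dose of 6.8 µM / Times: 24 h exposure, 37 °C / Technique: One-Glo luminescence after 15 min / Read-out basis: % activation versus DMSO and positive controls / Benchmarks: DMSO low control, 0.68% final / Replication: n 3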

[5] = biological target: Galanin receptor type 2 (Homo sapiens) (UniProt O43603); assay: GALR2 antagonists, retest of hits, confirmation, cell-based (AID 866; in the data active = inhibition above about 27%;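 note: cells stimulated with galanin at about its EC80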); details: GALR2-expressing cells, antagonist mode, at 4 µM, stronger effect = higher value
[6] = inhibitors of NFAT-driven beta-lactamase reporter, confirmation, counter-screen for GALR2 antagonist project, CHO NFAT-bla cells, FRET readout (AID 867;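 active = inhibition above the mean inhibition across tested compounds plus 3 SD, cut at about 27% in these data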;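 note: 0% = 500 nM thapsigargin stimulated wells and 100% = unstimulated BSA only wells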); details: thapsigargin-stimulated, at 4.2 µM, stronger effect = higher value

Oxysterols receptor LXR-beta (Homo sapiens), sequence (P55055 whole entry, looked up, the tested form may be a part): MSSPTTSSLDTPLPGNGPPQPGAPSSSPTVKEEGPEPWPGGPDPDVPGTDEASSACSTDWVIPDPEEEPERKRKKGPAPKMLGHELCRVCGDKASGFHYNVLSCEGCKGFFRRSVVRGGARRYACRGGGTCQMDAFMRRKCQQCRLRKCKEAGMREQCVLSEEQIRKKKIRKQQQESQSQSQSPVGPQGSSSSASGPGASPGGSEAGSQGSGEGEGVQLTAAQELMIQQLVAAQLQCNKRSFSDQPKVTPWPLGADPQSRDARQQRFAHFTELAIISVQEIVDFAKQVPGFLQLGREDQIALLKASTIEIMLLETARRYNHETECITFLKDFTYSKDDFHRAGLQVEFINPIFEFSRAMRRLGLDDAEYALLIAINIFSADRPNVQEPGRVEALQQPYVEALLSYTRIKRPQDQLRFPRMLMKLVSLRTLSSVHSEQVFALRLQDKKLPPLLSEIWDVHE
Galanin receptor type 2 (Homo sapiens), sequence (O43603 whole entry, looked up): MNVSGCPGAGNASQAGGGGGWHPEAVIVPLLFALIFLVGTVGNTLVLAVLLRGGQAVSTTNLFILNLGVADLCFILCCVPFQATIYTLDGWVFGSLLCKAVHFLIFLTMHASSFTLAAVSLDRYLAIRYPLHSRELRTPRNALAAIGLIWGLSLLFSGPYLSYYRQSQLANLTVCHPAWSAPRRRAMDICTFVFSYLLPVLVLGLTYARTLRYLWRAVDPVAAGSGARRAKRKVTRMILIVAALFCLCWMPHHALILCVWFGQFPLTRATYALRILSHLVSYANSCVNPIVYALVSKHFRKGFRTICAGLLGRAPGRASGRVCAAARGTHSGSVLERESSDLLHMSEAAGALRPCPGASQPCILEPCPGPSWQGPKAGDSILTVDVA

SMILES	activation [1] [%]	activation [2]	activation [3]	activation [4] [%]	inhibition [5]	inhibition [6] [%]
Cc1cccc(NC(=O)c2ccc3ccccc3n2)n1	1.06	10.5% (active)	17% (active)	0.69		
O=C(NC(=O)c1ccccc1)Nc1ccccc1O	1.94	13.2% (active)	19.6% (active)	1.13		
Brc1ccc(-c2noc(-c3ccccc3)n2)o1	0.77	7.78% (active)	18.7% (active)	0.75		
Cn1c(NC(=O)c2ccccc2)nc2ccccc21	1.51	16.7% (active)	19.1% (active)	0.86		
Cn1c(=NC(=O)c2ccco2)sc2cccc(F)c21	1.46	15% (active)	22.9% (active)	0.76		
CC(=O)c1cc(C#N)c(SCC(=O)C(C)(C)C)nc1C			14.8% (active)	0.48		
COc1ccc(/C=C2/CCCc3ccccc3C2=O)cc1			18.7% (active)	0.78		
OC(c1ccccc1)c1nc(-c2cnc3ccccc3c2)cs1 (centres undefined)	1.85	6.14% (active)	26.4% (active)	0.98		
O=C(OCC(=O)c1c[nH]c2ccccc12)c1cccc(O)c1	0.27	7.43% (active)				
Cc1ccnc(Nc2nc3ccccc3s2)n1	1.72	18.5% (active)	15% (active)	1.12		
CSc1ccc(/C=N/NC(=O)c2cccc(Cl)c2)cc1			14.8% (active)	0.56		
O=C(Nc1ccccc1)Nc1nc2ccccc2s1	1.95	9.44% (active)	20.4% (active)	1.06		
Cn1c(-c2ccco2)nc2cc3ccccc3cc21	2.33	17.3% (active)			32.7% (active)	15.4
Oc1ccccc1-c1cc(-c2ccc(Cl)cc2)n[nH]1	1.85	14.7% (active)	29.5% (active)	1.15		
COc1ccccc1NC(=O)c1ccc(C)s1	0.6	8.4% (active)				
COc1ccc(CNC(=O)COc2ccccc2C(=O)c2cnn(-c3ccccc3)c2)cc1OC			10.3%	0.65		
O=C(Nn1c(SCc2ccc([N+](=O)[O-])cc2)nc2ccccc2c1=O)c1ccc(F)cc1			11% (active)	0.57		
